Here are results for 14 compounds from ChEMBL document CHEMBL1158383, “Synthesis and blood glucose lowering effect of novel pyridazinone substituted benzenesulfonylurea derivatives” (2009).

Assay [1] has as its system Rattus norvegicus. The assay can be described thus: Antidiabetic activity in normal Wistar albino rat assessed as inhibition of rise of blood glucose level at 20 mg/kg, po administered 15 mins prior to glucose challenge measured after 90 mins of glucose loading by glucose oxidase-peroxidase colorimetric method. The class given is functional. The gist of the method: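 Wistar albino rats of either sex (160–200 g), fasted overnight, in groups of six. Dosed p.o. at 10 ml/kg, suspended in 1% CMC in distilled water; vehicle controls. Glucose 2 g/kg p.o. given 15 min after dosing. Retro-orbital blood taken just before and 90 min after glucose; glucose read by GOD-POD quinoneimine at 505 nm. Percent reduction taken against the control rise, set as 100%.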

Assay [2] deals with Rattus norvegicus. The assay can be described thus: Antidiabetic activity in streptozotocin-induced NIDDM Wistar albino rat model assessed as inhibition of rise of blood glucose level at 20 mg/kg, po administered 15 mins prior to glucose challenge measured after 90 mins of glucose loading by glucose oxidase-peroxidase colorimetric method. The class given is functional. A digest of the protocol: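 n2-STZ model: STZ 100 mg/kg in fresh 0.1 M citrate pH 4.5 given i.p. to 2-day-old pups (6–8 g), weaned for 4 weeks. Diabetic rats had fasting glucose >140 mg/dl and >200 mg/dl 2 h after oral glucose. Overnight-fasted groups of six got a 1% CMC suspension p.o. 15 min before glucose 2 g/kg p.o. GOD-POD at 505 nm before and at 90 min; reduction set against the control rise.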

As for `CCCNC(=O)NS(=O)(=O)c1ccc(-n2nc(-c3ccc(C)cc3)ccc2=O)cc1`, the results for the inhibition in vivo at 20 mg/kg in assay [1] and in assay [2] were 80.5% and 109%, respectively.
For the compound `Cc1ccc(-c2ccc(=O)n(-c3ccc(S(=O)(=O)NC(=O)NC4CCCCC4)cc3)n2)cc1`, the inhibition in vivo (in general, the relative decrease from the control value, in per cent) at 20 mg/kg amounted to 79.9% in assay [1] and 110% in assay [2].
Take `CCCCNC(=O)NS(=O)(=O)c1ccc(-n2nc(-c3ccccc3)ccc2=O)cc1`: the inhibition in vivo at 20 mg/kg in assay [1] worked out at 67.4%; in assay [2], 111%.
For `O=C(NC1CCCCC1)NS(=O)(=O)c1ccc(-n2nc(-c3ccc(Cl)cc3)ccc2=O)cc1`, the inhibition in vivo at 20 mg/kg came out at 59% in assay [1] and 114% in assay [2].
Consider `CCCNC(=O)NS(=O)(=O)c1ccc(-n2nc(-c3ccc(Cl)cc3)ccc2=O)cc1`, for which the figures for the inhibition in vivo at 20 mg/kg in assay [1] and in assay [2] were 74.3% and 122%, respectively.
For `O=C(NCc1ccccc1)NS(=O)(=O)c1ccc(-n2nc(-c3ccc(Cl)cc3)ccc2=O)cc1`, the inhibition in vivo at 20 mg/kg in assay [1] turned out to be 61.6%; in assay [2], 111%.
Turning to `CCCCNC(=O)NS(=O)(=O)c1ccc(-n2nc(-c3ccc(OC)cc3)ccc2=O)cc1`, the inhibition in vivo at 20 mg/kg is 43.7% in assay [1] and 25.6% in assay [2].
Turning to `CCCCNC(=O)NS(=O)(=O)c1ccc(-n2nc(-c3ccc(C)cc3)ccc2=O)cc1`, the inhibition in vivo at 20 mg/kg in assay [1] amounted to 86.6%; in assay [2], 109%.
Consider `O=C(NC1CCCCC1)NS(=O)(=O)c1ccc(-n2nc(-c3ccccc3)ccc2=O)cc1`, for which the inhibition in vivo at 20 mg/kg stood at 52.1% in assay [1] and 86.2% in assay [2].
Take `CCCCNC(=O)NS(=O)(=O)c1ccc(-n2nc(-c3ccc(Cl)cc3)ccc2=O)cc1`: the inhibition in vivo at 20 mg/kg in assay [1] was 66%; in assay [2], 100%.
The matching figures for `Cc1cc(-c2ccc(=O)n(-c3ccc(S(=O)(=O)NC(=O)NC4CCCCC4)cc3)n2)ccc1Cl`: 62.1% and 55.2%.
The matching figures for `Cc1ccc(-c2ccc(=O)n(-c3ccc(S(=O)(=O)NC(=O)NCc4ccccc4)cc3)n2)cc1`: 64.9% and 119%.
In the case of `CCCNC(=O)NS(=O)(=O)c1ccc(-n2nc(-c3ccccc3)ccc2=O)cc1`, the inhibition in vivo at 20 mg/kg was 77.2% in assay [1] and 125% in assay [2].
Turning to `Cc1ccc(S(=O)(=O)NC(=O)NN2CC3CCCC3C2)cc1` (stereo not drawn) [GLICLAZIDE], the inhibition in vivo at 20 mg/kg came to 135% in assay [1] and 107% in assay [2].
